Molecules are shown by their SMILES. pIC50: −log10 of the molar value. Calls of active or inactive are those of the source. The calls are words filed in the database; no cut-off is given here.

One test concerns the target T1, Glycogen synthase kinase-3 beta (Homo sapiens, UniProt P49841). Briefly: Inhibition of recombinant human GSK3beta using prephosphorylated peptide as substrate measured after 30 mins by Kinase-glo luminescence assay. A general note: Kinase-Glo reads ATP consumption through a luciferase reaction.
Target sequence in this assay (P49841 whole entry): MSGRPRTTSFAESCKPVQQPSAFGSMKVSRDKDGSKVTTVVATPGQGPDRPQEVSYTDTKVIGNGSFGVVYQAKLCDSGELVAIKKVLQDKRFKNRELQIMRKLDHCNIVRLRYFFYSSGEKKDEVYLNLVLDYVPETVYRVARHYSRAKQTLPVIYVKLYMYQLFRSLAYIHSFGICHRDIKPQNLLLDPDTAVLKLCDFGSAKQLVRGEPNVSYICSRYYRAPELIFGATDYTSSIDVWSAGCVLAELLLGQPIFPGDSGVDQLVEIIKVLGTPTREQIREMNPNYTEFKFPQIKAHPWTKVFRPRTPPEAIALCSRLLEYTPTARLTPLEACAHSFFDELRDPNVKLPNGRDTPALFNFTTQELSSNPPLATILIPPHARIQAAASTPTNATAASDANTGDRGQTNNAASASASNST
A word on the pIC50: it is the negative decadic logarithm of the IC50, by convention in mol/L. Take `C=CC(=O)Nc1ccc2nc(NC(=O)NCc3ccc(OC)cc3)sc2c1`: the pIC50 is < 5.00.
For `C=CC(=O)c1ccc2nc(NC(=O)NCc3ccc(OC)cc3)[nH]c2c1`, the pIC50 is 5.74.
For the compound `C#CC(=O)c1ccc2nc(NC(=O)NCc3ccc(OC)cc3)[nH]c2c1`, the pIC50 is 5.61.
As to `COc1ccc(CNC(=O)Nc2nc3ccc(C(C)=O)cc3[nH]2)cc1`, the pIC50 was 6.59.
Same read-out and setting: then `C=CC(=O)Nc1ccc2nc(NC(=O)NCc3ccc(OC)cc3)[nH]c2c1`, with < 5.00.
The same measure, in the same setting: as for `C#CC(=O)c1ccc2nc(NC(=O)NCc3ccc(OC)cc3)sc2c1`, the figure is 5.38; as for `COc1ccc(CNC(=O)Nc2nc3ccc(C#N)cc3s2)cc1`, 6.96.
As to `COc1ccc(CNC(=O)Nc2nc3ccc(C(C)=O)cc3s2)cc1`, the pIC50 is 5.65.
In the case of `COc1ccc(CNC(=O)Nc2nc3ccc(C(=O)CBr)cc3[nH]2)cc1`, the pIC50 was 6.89.
For `COc1ccc(CNC(=O)Nc2nc3ccc(C#N)cc3[nH]2)cc1`, the pIC50 is 7.07.
Turning to `COc1ccc(CNC(=O)Nc2nc3ccc(C(=O)CBr)cc3s2)cc1`, the pIC50 is 6.11.
Turning to `C=CC(=O)c1ccc2nc(NC(=O)NCc3ccc(OC)cc3)sc2c1`, the negative-log IC50 (pIC50) is 5.39.

The next test concerns the target T1, Glycogen synthase kinase-3 beta. Briefly: Time-dependent irreversible inhibition of recombinant human GSK3beta at 0.05 to 0.1 uM using prephosphorylated peptide as substrate by Kinase-glo luminescence assay. The procedure, abridged:
(§1)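 Inhibitor pre-incubated with GSK-3β for varying lengths of time before the kinase reaction. Inhibition is expressed as percentage inhibition at each pre-incubation time.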
Target sequence in this assay (P49841 whole entry, looked up): as the sequence (P49841 whole entry) above
For `COc1ccc(CNC(=O)Nc2nc3ccc(C#N)cc3[nH]2)cc1`, the TDI result was “Active”.

The target is the same in the next test. Briefly: Time-dependent irreversible inhibition of recombinant human GSK3beta at 0.05 to 0.2 uM using prephosphorylated peptide as substrate by Kinase-glo luminescence assay. An outline of the steps: as §1
Target sequence in this assay (P49841 whole entry, looked up): as the sequence (P49841 whole entry) above
With `COc1ccc(CNC(=O)Nc2nc3ccc(C(=O)CBr)cc3[nH]2)cc1`, the TDI result is “Active”.
